High-throughput results deposited in PubChem by several laboratories.
The list is not random: actives were taken first. Their share in the collection is about 12%.
MT stabilizer = stabilizes microtubules in HeLa cells; % tubulin-high responders, % at 10 µM; HeLa tubulin immunostaining HCS, 24 h; share of cells brighter than vehicle mean+2SD; actives 0.83% (n = 200,000);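 active = plate Z-score above 3 for both tubulin-high and condensed-nucleus cell shares, with cell loss under 80%, at 10 µM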;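 also: anti alpha tubulin signal scored within the nucleus-defined area of each cell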
Autophagy mod = modulators of autophagy | MEF GFP-LC3 puncta imaging; test concentration mostly 10 µM | calls only at 10 µM (by protocol) | actives 0.98% (n = 190,000);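 active = percentage of spot-positive cells more than 3 SD above its plate mean, without a fluorescence outlier flag or 80% toxicity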
Dynein transport = dynein cargo transport inhibition; z-score, hits read low; AID 1381; 3617.4 mouse cells, GR-EGFP nuclear translocation imaging; test concentration mostly 20 µM; stimulated with dexamethasone, 1 µM; hits give low values; actives 0.47% (n = 220,000);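 active = plate z-score of nuclear minus cytoplasmic receptor signal below a set negative limit, without overly bright fluorescence or cell loss, cut at about -3.5 in these data, passing the limit was not always enough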;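 also: z-score of nuclear minus cytoplasmic ring GR-EGFP intensity difference per well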
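Buffer or medium: tet-free, stripped-serum medium; Also added: dexamethasone, 1.0 µM final; Technique: high-content fluorescence imaging after fixation; Times: 48 h induction, 1 h compound, 30 min dex at 37 °C; Read-out: per-cell GR-EGFP intensity, nucleus versus surrounding cytoplasmic ring, well-averaged.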
CHOP inhibitor = blocks CHOP induction under ER stress | CHO-K1 CHOP-promoter luciferase, tunicamycin-induced, 15-18 h | inhibition, % at 10 µM | actives 3.8% (n = 220,000);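 active = compounds that reduced the stress-induced luciferase reporter signal by more than about 70% of percent inhibition, limit read from the data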
L major viab = Leishmania major promastigote growth inhibition. Leishmania major promastigotes, resazurin fluorescence viability. inhibition, % at 10 µM. actives 9% (n = 200,000); in the data active = inhibition above about 50%;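 also: promastigotes grown with compound for 44 hours at 28 °C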
bCat nuc transl = modulators of beta-catenin nuclear translocation | nuclear translocation activity, % at 5 µM | actives 0.3% (n = 190,000) | HeLa beta-catenin nuclear translocation, immunofluorescence imaging;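 active = nuclear translocation activity above 50% at 5 µM, with a well cell count of 50 or more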;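 also: per-cell ratio of nuclear to cytoplasmic median beta-catenin stain intensity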
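Assay system: human HeLa cells, native beta-catenin; doses: 5 µM primary, 0.02–20 µM confirmation; incubation: compound treatment 24 h, 37°C, 5% CO2; technique: fluorescence imaging of beta-catenin antibody stain plus DAPI; measure: % activation, nuclear-to-cytoplasmic median beta-catenin signal ratio per cell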
A number is an active result; n = inactive; x = not tested or not shown; + = active, no number.

SMILES	MT stabilizer	Autophagy mod	Dynein transport	CHOP inhibitor	L major viab	bCat nuc transl
O=C(CSc1nnc(NC(=O)c2ccco2)s1)NC1CCCCC1	n	n	n	n	n	n
Cc1ccc(CN2CCN(C3CCCC3)C(CCO)C2)s1 (centres undefined)	n	n	n	n	n	n
COc1ccc(C(NC(=O)C2CCCCC2)c2c(O)ccc3ccccc23)cc1 (centres undefined)	n	n	n	n	100	n
CCOC(=O)c1[nH]c(C)c(C(=O)Nc2ccccc2F)c1C	34	+	n	x	n	n
CCCCCOc1ccc(Cl)cc1CN1CCOCC1	n	n	n	n	80	x
O=C(O)CC(c1cccc([N+](=O)[O-])c1)N1Cc2ccccc2C1=O (centres undefined)	n	n	n	n	n	n
Cc1ccc(C)c(N2CCN(C(=O)c3csc4ccccc34)CC2)c1	n	n	n	80	n	n
O=C1OC(c2ccccc2)C2(CCCC2)C(=O)C12CCCC2 (centres undefined)	n	n	n	n	n	n
COc1ccc(NC(=S)N(Cc2cccnc2)Cc2ccco2)cc1	n	n	n	n	91.1	n
N#Cc1c(-c2ccc(Br)cc2)cc(-c2cccnc2)nc1N	n	n	n	n	n	n
Cc1c(NC(=O)c2cc(C3CC3)on2)c(=O)n(-c2ccccc2)n1C	n	+	n	n	n	x
CCOC(=O)CN(c1cc([N+](=O)[O-])ccc1OC)S(C)(=O)=O	n	n	n	n	n	n
CC1=NN(C(N)=S)C(=O)C1N=Nc1ccc(C)cc1C (centres undefined)	n	n	n	n	60	x
CCOc1ccccc1NC(=O)CCCN1C(=S)NC(C)(C)CC1C (centres undefined)	n	n	n	n	52	n
CC(=O)N1N=C(c2cccc([N+](=O)[O-])c2)OC1c1ccc(Br)cc1 (centres undefined)	x	x	n	n	x	n
CCc1ccc(CN(C)C(=O)CC2C(=O)NCCN2Cc2ccoc2)cc1 (centres undefined)	n	n	n	n	n	n
OC(COCc1ccccc1)CN1CCN(c2ccccc2F)CC1 (centres undefined)	n	n	n	n	52.2	n
COc1ccc(OC)c(/C=N/NC(=O)c2cc3c(OC)c(OC)ccc3[nH]2)c1	n	n	n	n	72	n
Cc1nn(-c2ccccc2)nc1-c1nnc(-c2ccc(C(F)(F)F)cc2)o1	x	x	n	n	x	n
COc1ccccc1-c1cnnc(N/N=C/c2ccc(-c3cccc(Br)c3)o2)n1	n	n	n	n	n	n
O=C(c1ccccc1Br)N1CCC(c2nc3ccccc3s2)CC1	n	n	n	n	n	n
CCCCNC(=O)C(=O)N/N=C/c1cccc(Br)c1	n	n	n	70.6	n	n
O=C(Nc1nc2ccsc2c(=O)s1)C1CCC1	x	x	n	n	x	n
O=C(NCCN1CCN(Cc2ccccc2Cl)CC1)Nc1ccccc1	n	n	n	n	82.2	x
O=C(C1CC1)N1CCC(c2nc(-c3ccc(S(=O)(=O)N4CCCC4)cc3)no2)CC1	n	n	n	n	53.2	x
SMILES	MT stabilizer	Autophagy mod	Dynein transport	CHOP inhibitor	L major viab	bCat nuc transl
CCOC(=O)c1c(C)[nH]c(N=Nc2ccc(C)cc2)c1C	n	n	n	91.5	n	n
COc1ccc(CN(C)c2ncnc(N)n2)cc1	n	n	n	n	n	x
CCC1CCCCN1C(=O)Cn1nc([N+](=O)[O-])c(Cl)c1C (centres undefined)	n	n	n	n	n	n
CC(=O)c1c(C)[nH]c(C(=O)OCCCCN2C(=O)c3ccccc3C2=O)c1C	n	n	n	x	n	n
CC(=O)c1ccc(N2CCN(C(=O)C3CCC3)CC2)cc1	n	+	n	n	n	x
CSc1ccc(CN(C)CC(=O)Nc2ccccc2Br)cc1	n	n	n	n	n	n
Cc1ccc(-c2[nH][nH]c(=O)c(=O)c2N=Nc2ccccc2)cc1	x	x	n	74.7	x	n
CCOC(=O)C1(Cc2ccccc2)CCCN(CCO)C1 (centres undefined)	n	n	n	n	n	n
CCc1ccc(N2C(=O)Nc3ccccc3C2(O)C(=O)N2CCN(c3ccccn3)CC2)cc1 (centres undefined)	n	n	n	n	69	n
Cc1cn2nc(N)c3ccccc3c2n1	n	n	n	n	n	n
COc1cccc(NC(=O)Nc2ccc(C)c(Cl)c2)c1	n	n	n	88	n	n
Cc1nn(-c2ccccc2)c(C)c1/C=N/NC(=O)c1cc(-c2cccs2)[nH]n1	8.9	n	n	n	n	162
OC(COCc1ccc(Cl)cc1)CN1CCc2ccccc2C1 (centres undefined)	n	n	n	n	73.4	n
Cc1ccc(C(=O)N/C(=C/c2ccco2)C(=O)OCN2C(=O)c3ccccc3C2=O)cc1	n	n	n	n	61	n
COc1ccc(C(=O)N/C(=C\c2cccs2)c2nc3ccccc3[nH]2)cc1OC	n	n	n	n	n	x
CCOC(=O)C1CCN(Cc2nc3ccccc3c(=O)n2-c2ccc(F)cc2)CC1	n	n	n	n	n	x
CC1(C)CC2CC(C)(CN2C(=O)COC(=O)c2n[nH]c(=O)c3ccccc23)C1 (centres undefined)	n	n	n	n	n	n
COc1ccc(Cl)cc1C(=O)Nc1ccc(NC(=O)c2ccco2)cc1	n	n	n	n	n	n
CN1/C(=C/c2cc[n+](C)c3ccccc23)C=Cc2ccccc21	n	n	n	n	100.7	n
CC1CCN(C2CCN(C(=O)c3ccccc3F)CC2)CC1	x	x	n	n	x	n
O=C(NC1CCCCC1)c1sc(N2CCOCC2)nc1-c1ccccc1	n	n	n	n	88	x
O=C1Nc2ccccc2N(O)N1c1cc(-c2ccccc2)[nH]n1	n	n	n	n	n	n
COc1ccc(OC)c(N/C(=N/C(=S)Nc2ccccc2)Nc2nc(C)cc(C)n2)c1	x	x	n	n	x	n
CCN1CCC2(CC1)N=C(c1ccc(F)cc1)C(=S)N2C(=O)c1ccc(C(C)(C)C)cc1	n	n	n	92.8	n	n
CCN(C(=S)Nc1cc(S(=O)(=O)N2CCOCC2)ccc1Cl)c1cccc2ccccc12	n	n	n	n	65	n
COc1cc(CN2CC(=O)N(c3ccc(C)cc3)C2=S)cc(OC)c1OC	n	n	n	n	81.9	n
O=[N+]([O-])c1cc(C(F)(F)F)ccc1Oc1cccnc1[N+](=O)[O-]	n	n	n	n	n	n
